The nature of data set [1]: Selectivity ratio of inhibition of recombinant human CYP3A4 to IC50 for inhibition of recombinant mouse soluble epoxide hydrolase using DBF as substrate.
The test system of data set [2] is AR-42J cell line. The data set can be described thus: Protection against cerulein-induced pancreatic damage in rat AR42J cells assessed as reduction in TRB3 mRNA level at 60 uM preincubated for 1 hr followed by cerulein addition and measured after 8 hrs by Trisure-reagent based RT-PCR analysis. It is filed as functional, cell-based. The note with it: time 9.0 hrs. Summed up: (§1)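 Rat pancreatic acinar AR42J cells are exposed to 10 nM cerulein with or without inhibitor co-incubation at 60 μM. IL-6, TNF-α, CHOP and TRB3 mRNA levels are measured and compared with control and cerulein-only cells. Mean ± SEM, n = 5 per group.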

A further data set can be described thus: physchem. Particulars: 1% DMSO/99% PBS buffer solution.
The subject of data set [3] is AR-42J cell line. The data set is described as follows: Protection against cerulein-induced pancreatic damage in rat AR42J cells assessed as reduction in IL-6 mRNA level at 60 uM preincubated for 1 hr followed by cerulein addition and measured after 8 hrs by Trisure-reagent based RT-PCR analysis. It is filed as functional, cell-based. Particulars: time 9.0 hrs. Summed up:
as §1

Data set [4] is described as follows: Stability in human liver microsomes assessed as parent compound remaining measured after 60 mins in presence of NADPH by LC-MS/MS analysis. Particulars: read-out: Stabilty. The data set is classed as ADME, Microsome. Summed up: (§2)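 Compound is incubated at 37 °C with human, mouse or rat liver microsomes in 50 mM phosphate buffer pH 7.4. […] Samples at 0–60 min are quenched into acetonitrile; percent parent remaining at 60 min is reported. Testosterone is the positive control.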
(In general: Liver microsomes are a subcellular fraction often used to study metabolism.)

The subject of the next data set is THLE-2. The data set is described as follows: Cytotoxicity against human THLE-2 cells assessed as reduction in cell viability measured after 72 hrs by ATPlite assay. It is filed as cell-based. The note with it: thle-2, 72 h, read-out: LC50 (the source's name). Summed up: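 THLE-2 cells were grown in BEGM with 0.7 μg/mL phosphoethanolamine, 0.5 ng/mL EGF and 10% FBS, plated at 10,000 cells/well and left to adhere for 24 h. Cells were exposed to 0–100 μM final (1% DMSO) for 72 h at 37 °C, 5% CO2.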
In general terms: In ATP-based viability assays light output follows the ATP content of the culture.

A short description of data set [5]: Stability in mouse liver microsomes assessed as parent compound remaining measured after 60 mins in presence of NADPH by LC-MS/MS analysis. It is filed as ADME, Microsome. The note with it: read-out: Stabilty. Summed up:
as §2

Data set [6] has as its target T1, Bifunctional epoxide hydrolase 2 (Rattus norvegicus, UniProt P80299).
T1 sequence (P80299 whole entry): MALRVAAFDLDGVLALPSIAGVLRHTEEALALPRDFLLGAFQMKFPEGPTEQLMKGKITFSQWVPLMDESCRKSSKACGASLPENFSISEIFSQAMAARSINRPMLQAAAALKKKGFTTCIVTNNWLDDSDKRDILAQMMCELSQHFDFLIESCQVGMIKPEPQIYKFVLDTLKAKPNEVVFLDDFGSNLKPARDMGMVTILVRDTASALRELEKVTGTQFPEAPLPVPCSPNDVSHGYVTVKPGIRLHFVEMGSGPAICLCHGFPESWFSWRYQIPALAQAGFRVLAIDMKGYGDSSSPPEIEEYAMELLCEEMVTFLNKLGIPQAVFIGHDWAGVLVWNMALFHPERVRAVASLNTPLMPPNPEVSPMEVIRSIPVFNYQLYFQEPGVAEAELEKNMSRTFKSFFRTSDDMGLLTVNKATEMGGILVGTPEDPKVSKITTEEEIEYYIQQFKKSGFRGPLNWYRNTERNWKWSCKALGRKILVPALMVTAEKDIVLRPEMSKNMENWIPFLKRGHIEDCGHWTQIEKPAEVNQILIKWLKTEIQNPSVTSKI
The data set is described as follows: Inhibition of recombinant rat soluble epoxide hydrolase using CMNPC as substrate preincubated for 5 mins followed by substrate addition and measured at 30 secs interval for 10 mins by fluorescence assay. An outline of the steps: (§3)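 Purified recombinant enzyme was preincubated with inhibitor (0.4–100,000 nM final) for 5 min at 30 °C in 100 mM sodium phosphate, pH 7.4, with 0.1 mg/mL BSA and 1% DMSO. CMNPC was added at 5 μM final. 6-Methoxynaphthaldehyde fluorescence (ex 330/em 465 nm) was read every 30 s for 10 min. IC50 values are averages of three replicates.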

The species named for another data set is Homo sapiens. The data set can be described thus: Selectivity ratio of inhibition of recombinant human CYP2D6 to IC50 for inhibition of recombinant human soluble epoxide hydrolase.
Data set [7] has as its target Voltage-gated inwardly rectifying potassium channel KCNH2 (Homo sapiens, UniProt Q12809). The data set is described as follows: Inhibition of human ERG at 10 uM.
The target in data set [8] is T2, Bifunctional epoxide hydrolase 2 (Mus musculus, UniProt P34914).
T2 sequence (P34914 whole entry): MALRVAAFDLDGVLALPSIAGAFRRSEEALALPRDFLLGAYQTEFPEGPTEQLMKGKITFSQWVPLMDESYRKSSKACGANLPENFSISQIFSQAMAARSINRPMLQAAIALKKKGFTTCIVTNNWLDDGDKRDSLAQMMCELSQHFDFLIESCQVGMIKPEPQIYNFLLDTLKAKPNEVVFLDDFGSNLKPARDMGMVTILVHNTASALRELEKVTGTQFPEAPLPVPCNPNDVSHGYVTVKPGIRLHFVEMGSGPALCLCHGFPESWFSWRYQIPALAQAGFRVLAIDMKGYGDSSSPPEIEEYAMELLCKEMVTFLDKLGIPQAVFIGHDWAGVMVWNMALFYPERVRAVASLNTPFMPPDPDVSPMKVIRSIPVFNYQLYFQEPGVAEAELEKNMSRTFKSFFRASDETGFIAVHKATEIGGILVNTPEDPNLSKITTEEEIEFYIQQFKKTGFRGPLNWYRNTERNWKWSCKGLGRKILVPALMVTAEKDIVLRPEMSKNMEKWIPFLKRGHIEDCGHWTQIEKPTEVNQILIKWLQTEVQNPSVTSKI
The data set can be described thus: Inhibition of recombinant mouse soluble epoxide hydrolase using CMNPC as substrate preincubated for 5 mins followed by substrate addition and measured at 30 secs interval for 10 mins by fluorescence assay. An outline of the steps: as §3

For data set [9], the system named is AR-42J cell line. The data set can be described thus: Protection against cerulein-induced pancreatic damage in rat AR42J cells assessed as reduction in CHOP mRNA level at 60 uM preincubated for 1 hr followed by cerulein addition and measured after 8 hrs by Trisure-reagent based RT-PCR analysis. The data set is classed as functional, cell-based. Particulars: time 9.0 hrs. Summed up:
as §1

The subject of data set [10] is AR-42J cell line. The data set can be described thus: Protection against cerulein-induced pancreatic damage in rat AR42J cells assessed as reduction in TNF-alpha mRNA level at 60 uM preincubated for 1 hr followed by cerulein addition and measured after 8 hrs by Trisure-reagent based RT-PCR analysis. It is filed as functional, cell-based. The note with it: time 9.0 hrs. An outline of the steps:
as §1

Data set [11] is described as follows: Cytotoxicity against human PBMC assessed as reduction in cell viability measured after 72 hrs by ATPlite assay. Particulars: read-out: LC50 (the source's name).
Data set [12] in a line: Stability in rat liver microsomes assessed as parent compound remaining measured after 60 mins in presence of NADPH by LC-MS/MS analysis. Particulars: read-out: Stabilty. It is filed as ADME, Microsome. Summed up: as §2
The next data set concerns Mus musculus. The data set can be described thus: Protection against cerulein-induced acute pancreatitis in C57BL/6J mouse assessed as reduction in ATF3 mRNA level at 30 mg/kg administered 24 hrs post-cerulein addition and measured after 24 hrs by Trisure-reagent based RT-PCR analysis. The data set is classed as functional, organism-based. Summed up: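 Post-induction (treatment) protocol in C57BL/6J mice. Acute pancreatitis is induced by several cerulein administrations, followed by ip sEH inhibitor at 3 or 30 mg/kg. Pancreatic mRNA of TNF-α, IL-1β, MCP-1 and ATF3 is quantified against control and cerulein-only groups. Mean ± SEM, n = 5 per group.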

pIC50: −log10 of the molar value. In brackets after ≈: the same amount, converted by molar mass. Activity calls are given as the source filed them. The calls are words filed in the database; no cut-off is given here.

Broadly, the solubility (kinetic) is the concentration staying in solution when a stock, usually in DMSO, is diluted into the medium. For orientation: pIC50 means −log10 of the IC50, conventionally taken in molar units.

Voltage-gated inwardly rectifying potassium channel KCNH2, sequence (Q12809 whole entry): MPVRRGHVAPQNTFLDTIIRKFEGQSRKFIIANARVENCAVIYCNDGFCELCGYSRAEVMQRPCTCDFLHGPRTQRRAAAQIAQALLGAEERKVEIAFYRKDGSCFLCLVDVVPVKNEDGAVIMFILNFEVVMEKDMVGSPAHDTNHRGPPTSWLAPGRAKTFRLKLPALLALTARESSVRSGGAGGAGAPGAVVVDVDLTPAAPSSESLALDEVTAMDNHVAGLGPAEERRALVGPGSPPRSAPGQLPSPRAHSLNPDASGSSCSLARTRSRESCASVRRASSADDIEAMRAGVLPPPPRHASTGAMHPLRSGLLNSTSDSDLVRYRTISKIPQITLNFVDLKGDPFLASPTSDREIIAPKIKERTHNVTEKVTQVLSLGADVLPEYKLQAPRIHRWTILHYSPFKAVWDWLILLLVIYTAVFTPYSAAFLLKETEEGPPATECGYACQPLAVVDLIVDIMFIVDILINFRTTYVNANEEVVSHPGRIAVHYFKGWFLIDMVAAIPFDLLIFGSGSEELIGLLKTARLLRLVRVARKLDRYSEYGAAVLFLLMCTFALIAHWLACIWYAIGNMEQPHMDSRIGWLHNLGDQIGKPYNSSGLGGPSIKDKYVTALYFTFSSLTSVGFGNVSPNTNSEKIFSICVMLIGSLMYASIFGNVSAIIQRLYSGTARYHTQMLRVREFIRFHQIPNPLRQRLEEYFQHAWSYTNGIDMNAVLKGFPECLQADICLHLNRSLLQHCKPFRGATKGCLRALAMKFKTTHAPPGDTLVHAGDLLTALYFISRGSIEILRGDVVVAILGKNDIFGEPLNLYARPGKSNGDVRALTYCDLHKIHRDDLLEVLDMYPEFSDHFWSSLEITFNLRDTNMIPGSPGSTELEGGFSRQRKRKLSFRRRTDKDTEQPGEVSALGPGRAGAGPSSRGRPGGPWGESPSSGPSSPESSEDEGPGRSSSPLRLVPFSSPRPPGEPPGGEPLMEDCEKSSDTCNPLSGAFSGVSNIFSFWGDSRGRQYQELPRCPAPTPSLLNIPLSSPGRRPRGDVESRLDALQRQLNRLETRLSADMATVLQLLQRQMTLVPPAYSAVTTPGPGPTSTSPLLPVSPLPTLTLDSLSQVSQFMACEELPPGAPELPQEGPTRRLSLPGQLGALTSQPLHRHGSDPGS

For `CC(=O)N1CCC(NC(=O)NC23CC4CC(CC(C4)O2)C3)CC1`, the Selectivity ratio (in data set [1]; in the data set listed under Homo sapiens) was over 100 each time. In addition, the result in the data set on AR-42J cell line [2], in the data set with AR-42J cell line [3], in the data set on AR-42J cell line [9] and in the data set on AR-42J cell line [10] was Active. Moreover, the kinetic solubility at 2 h in the data set “physchem” amounted to 59 µM (≈ 19 µg/mL). In addition, the remaining at 1 h in [4] amounted to 88.8%; in data set [5] it was 80.5%; in [12], 85.1%. For the same compound, the CC50 with THLE-2 was over 100 µM; in data set [11], over 20 µM. For the same compound, the pIC50 was 8.48 in [6] and 7.03 in data set [8]. In data set [7], the “inhibition (INH)” value is given as “Not Active”.

Regarding `CC(C)S(=O)(=O)N1CCC(NC(=O)NC23CC4CC(CC(C4)O2)C3)CC1`, the outcome in the data set with AR-42J cell line [2], with AR-42J cell line [3], with AR-42J cell line [9], in the data set on AR-42J cell line [10] and in the data set with Mus musculus was Active. The compound further returned a kinetic solubility at 2 h in the data set “physchem” of 34 µM (≈ 13.1 µg/mL). Also, the values for the remaining at 1 h in [4], in [5] and in data set [12] were 72.7%, 63.9% and 63.9%, respectively. The CC50 in the data set with THLE-2 is over 100 µM; in [11], over 20 µM. The pIC50 in [6] is 8.72; in data set [8], 7.10. Besides, the “inhibition (INH)” value in [7] is listed as “Not Active”.

Source of the values: ChEMBL document CHEMBL4725350, “2-Oxaadamant-1-yl Ureas as Soluble Epoxide Hydrolase Inhibitors: In Vivo Evaluation in a Murine Model of Acute Pancreatitis” (J Med Chem, 2020).
